Columns and labels:
[1] = biological target: 5-hydroxytryptamine receptor 1D (Homo sapiens, UniProt P28221); test: Binding activity against human 5-hydroxytryptamine 1D receptor
[2] = biological target: 5-hydroxytryptamine receptor 1B (Homo sapiens, UniProt P28222); test: Binding activity against human 5-hydroxytryptamine 1B receptor
How it was run: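 Radioligand competition binding to human receptor, run by a procedure described in an earlier paper. Binding curves were fitted with an iterative four-parameter logistic model to give IC50, which was then converted to pKi.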

D(2) dopamine receptor = D(2) dopamine receptor (Homo sapiens, UniProt P14416); test: Binding affinity for human Dopamine receptor D2 expressed in CHO cells; assay type: cell-based
Chain of D(2) dopamine receptor (P14416 whole entry): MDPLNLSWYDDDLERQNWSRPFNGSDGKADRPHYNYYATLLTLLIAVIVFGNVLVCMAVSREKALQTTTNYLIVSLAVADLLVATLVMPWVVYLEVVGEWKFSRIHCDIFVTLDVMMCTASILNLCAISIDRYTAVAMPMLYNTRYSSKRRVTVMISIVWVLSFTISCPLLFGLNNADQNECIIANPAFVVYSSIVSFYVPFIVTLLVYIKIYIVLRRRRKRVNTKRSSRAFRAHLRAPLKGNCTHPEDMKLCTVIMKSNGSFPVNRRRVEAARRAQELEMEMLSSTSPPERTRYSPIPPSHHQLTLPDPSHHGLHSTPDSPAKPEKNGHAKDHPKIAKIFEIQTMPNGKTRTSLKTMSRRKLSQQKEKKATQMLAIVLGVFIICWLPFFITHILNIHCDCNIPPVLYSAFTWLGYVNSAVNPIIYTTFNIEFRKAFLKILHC

D(3) dopamine receptor = D(3) dopamine receptor (Homo sapiens, UniProt P35462); test: Binding affinity for human Dopamine receptor D3 expressed in CHO cells; assay type: cell-based
Chain of D(3) dopamine receptor (P35462 whole entry): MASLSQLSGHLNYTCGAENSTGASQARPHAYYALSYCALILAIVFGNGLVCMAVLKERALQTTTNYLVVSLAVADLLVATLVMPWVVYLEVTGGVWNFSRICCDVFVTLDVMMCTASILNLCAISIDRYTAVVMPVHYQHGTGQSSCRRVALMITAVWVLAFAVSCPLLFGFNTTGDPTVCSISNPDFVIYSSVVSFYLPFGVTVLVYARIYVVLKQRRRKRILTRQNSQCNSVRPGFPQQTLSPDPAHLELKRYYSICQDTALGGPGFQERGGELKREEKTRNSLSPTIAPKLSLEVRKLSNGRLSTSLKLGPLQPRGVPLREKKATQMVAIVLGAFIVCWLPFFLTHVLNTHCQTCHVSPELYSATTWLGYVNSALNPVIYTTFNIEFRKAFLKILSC

[3] = Oral bioavailability in rat; conditions: in vivo
Cytochrome P450 2D6 = Cytochrome P450 2D6 (Homo sapiens, UniProt P10635); test: Inhibition of cytochrome P450 2D6; assay type: ADME
Chain of Cytochrome P450 2D6 (P10635 whole entry): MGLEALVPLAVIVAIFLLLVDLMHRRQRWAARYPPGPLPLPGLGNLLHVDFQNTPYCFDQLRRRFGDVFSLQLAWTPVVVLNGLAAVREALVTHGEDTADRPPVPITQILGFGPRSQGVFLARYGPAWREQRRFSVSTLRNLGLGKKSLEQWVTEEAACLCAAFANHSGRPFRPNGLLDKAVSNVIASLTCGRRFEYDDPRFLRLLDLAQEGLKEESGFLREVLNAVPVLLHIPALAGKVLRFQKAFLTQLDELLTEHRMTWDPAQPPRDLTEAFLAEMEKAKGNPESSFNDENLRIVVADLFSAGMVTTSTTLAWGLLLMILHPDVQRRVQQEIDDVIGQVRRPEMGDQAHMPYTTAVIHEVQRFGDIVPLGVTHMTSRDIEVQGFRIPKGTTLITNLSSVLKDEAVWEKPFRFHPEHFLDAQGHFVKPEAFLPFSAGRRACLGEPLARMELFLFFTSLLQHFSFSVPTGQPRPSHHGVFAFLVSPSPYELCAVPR

[4] = Compound was evaluated for Blood clearance in rat; conditions: whole blood
[5] = Compound was evaluated for its Half life in rat; conditions: in vivo

Chain of 5-hydroxytryptamine receptor 1D (P28221 whole entry): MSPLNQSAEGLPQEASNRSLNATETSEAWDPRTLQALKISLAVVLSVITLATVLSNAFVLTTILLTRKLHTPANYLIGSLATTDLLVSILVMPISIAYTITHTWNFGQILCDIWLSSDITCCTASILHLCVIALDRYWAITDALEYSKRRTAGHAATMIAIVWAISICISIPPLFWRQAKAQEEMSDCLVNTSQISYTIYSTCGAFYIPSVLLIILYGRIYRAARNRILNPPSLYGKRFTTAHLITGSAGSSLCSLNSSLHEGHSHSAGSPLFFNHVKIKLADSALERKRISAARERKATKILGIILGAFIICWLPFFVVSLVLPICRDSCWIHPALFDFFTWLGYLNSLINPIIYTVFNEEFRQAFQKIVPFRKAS
Chain of 5-hydroxytryptamine receptor 1B (P28222 whole entry): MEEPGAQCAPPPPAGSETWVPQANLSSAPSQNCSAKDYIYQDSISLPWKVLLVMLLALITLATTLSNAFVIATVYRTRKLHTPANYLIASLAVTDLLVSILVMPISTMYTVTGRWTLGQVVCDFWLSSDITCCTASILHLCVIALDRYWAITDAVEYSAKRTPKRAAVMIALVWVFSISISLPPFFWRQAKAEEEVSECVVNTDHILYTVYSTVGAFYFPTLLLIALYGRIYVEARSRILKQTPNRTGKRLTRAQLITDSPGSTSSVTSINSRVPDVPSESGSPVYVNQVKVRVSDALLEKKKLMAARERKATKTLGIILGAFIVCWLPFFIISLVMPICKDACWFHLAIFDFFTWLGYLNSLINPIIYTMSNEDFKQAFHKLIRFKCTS

Row | Ki [1] [nM] | Ki [2] [nM] | Ki (D(2) dopamine receptor) [nM] | Ki (D(3) dopamine receptor) [nM] | bioavailability [3] [%] | IC50 (Cytochrome P450 2D6) [nM] | clearance [4] [mL/min/kg] | half-life [5] [h] | Inhibition (Cytochrome P450 2D6) [%] | SMILES
1 | 100 | 158 | 158 | 1.26 |  |  |  |  |  | N#Cc1ccc2c(c1)CN(CC[C@H]1CC[C@H](NC(=O)/C=C/c3ccccc3)CC1)CC2
2 | 3980 | 6310 | 316 | 5.01 | 45 |  |  |  |  | CS(=O)(=O)c1cccc(/C=C/C(=O)N[C@H]2CC[C@H](CCN3CCc4cc(C#N)ccc4C3)CC2)c1.Cl
3 | 100 | 631 |  |  | 43 | 800 | 6 | 6.3 |  | Cl.N#Cc1ccc2c(c1)CN(CC[C@H]1CC[C@H](NC(=O)c3cc4ccccc4[nH]3)CC1)CC2
4 |  |  | 398 | 7.94 |  |  |  |  |  | N#Cc1ccc2c(c1)CCN(CC[C@H]1CC[C@H](NC(=O)c3cccc4ccccc34)CC1)C2
5 |  |  | 794 | 15.8 |  |  |  |  | 17 | Cl.N#Cc1ccc2c(c1)CCN(CC[C@H]1CC[C@H](NC(=O)c3cc4ccccc4[nH]3)CC1)C2
6 | 631 | > 10000 | 200 | 3.16 |  |  |  |  |  | N#Cc1ccc2c(c1)CCN(CC[C@H]1CC[C@H](NC(=O)/C=C/c3ccc(F)cc3)CC1)C2
7 |  |  | 126 | 3.16 |  |  |  |  |  | N#Cc1ccc2c(c1)CN(CC[C@H]1CC[C@H](NC(=O)/C=C/c3c[nH]c4ccccc34)CC1)CC2
8 | 100 | > 10000 | 1580 | 10 |  |  |  |  |  | N#Cc1ccc2c(c1)CCN(CC[C@H]1CC[C@H](NC(=O)c3ccc4ccccc4c3)CC1)C2
9 | 251 | 158 | 794 | 12.6 |  |  |  |  |  | N#Cc1ccc2c(c1)CN(CCCCNC(=O)/C=C/c1c[nH]c3ccccc13)CC2
10 | 316 | 1000 | 200 | 3.16 |  |  |  |  |  | N#Cc1ccc2c(c1)CCN(CC[C@H]1CC[C@H](NC(=O)/C=C/c3ccccc3)CC1)C2
11 | 63.1 | 100 |  |  |  |  |  |  |  | O=C(/C=C/c1c[nH]c2ccccc12)NCCCCN1CCc2ccc(OS(=O)(=O)C(F)(F)F)cc2C1

Source: ChEMBL document CHEMBL1132939, “Design and synthesis of trans-N-[4-[2-(6-cyano-1,2,3, 4-tetrahydroisoquinolin-2-yl)ethyl]cyclohexyl]-4-quinolinecarboxamide (SB-277011): A potent and selective dopamine D(3) receptor antagonist with high oral bioavailability and CNS penetration in the rat” (J Med Chem, 2000)
